In ChEMBL document CHEMBL3588826, “Chimeric derivatives of functionalized amino acids and α-aminoamides: compounds with anticonvulsant activity in seizure models and inhibitory actions on central, peripheral, and cardiac isoforms of voltage-gated sodium channels” (Bioorg Med Chem, 2015):
Calls of active or inactive are those of the source. The calls are words filed in the database; no cut-off is given here.

Columns and labels:
[1] = Protective index, ratio of TD50 for neurotoxicity in ip dosed albino Carworth Farms No. 1 mouse to ED50 for anticonvulsant activity in ip dosed MES albino Carworth Farms No. 1 mouse model; type: toxicity, organism-based; conditions: in vivo, read-out: Ratio TD50/ED50
Procedure, shortened: (§1)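 Male albino Carworth Farms No. 1 mice were dosed ip. Protective index = TD50/ED50, the ED50 taken from the ip maximal electroshock test.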

Mus musculus [2] = assay: Anticonvulsant activity in ip dosed albino Carworth Farms No. 1 mouse measured at 0.25-0.5 hrs by 6Hz (32 mA) psychomotor seizure test; type: functional; conditions: Carworth Farms No. 1, ip
Procedure, shortened: (§2)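 Screened under the NIH Anticonvulsant Screening Program in male rodents, with mice and rats dosed ip and rats also dosed po. Maximal electroshock (MES) and 6 Hz (32 mA) psychomotor seizure tests were run.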

Rattus norvegicus [3] = organism: Rattus norvegicus; assay: Frequency-dependent inhibition of voltage-gated sodium channel in rat embryonic cortical neurons assessed as current amplitude at 10 uM measured at holding potential of -80 mV by whole cell patch-clamp electrophysiology
Procedure, shortened: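 E19 rat cortical neurons cultured 7–10 days were recorded by whole-cell voltage clamp at room temperature. Compound was at 10 μM versus 0.1% DMSO. A pulse train was applied, and available current was taken as peak current at pulse N divided by peak at pulse 1.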

Mus musculus [4] = assay: Anticonvulsant activity in ip dosed albino Carworth Farms No. 1 mouse measured at 0.25 hrs by maximal electroshock seizure test; type: functional; conditions: Carworth Farms No. 1, ip
Procedure, shortened: (§3)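 Screened under the NIH anticonvulsant program in male albino Carworth Farms No. 1 mice (ip) and male albino Sprague-Dawley rats (ip or oral). Protection tested by maximal electroshock or 6 Hz (32 mA) psychomotor stimulation.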

[5] = Behavioural toxicity in po dosed albino Sprague-Dawley rat measured at 0.25 - 4 hrs; type: organism-based; conditions: in vivo
Procedure, shortened: (§4)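 Male albino Sprague-Dawley rats were dosed ip or orally. […] Protective index = TD50/ED50, the ED50 taken from maximal electroshock by the same route.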

Rattus norvegicus [6] = assay: Anticonvulsant activity in po dosed albino Sprague-Dawley rat measured at 0.25 - 4.0 hrs by maximal electroshock seizure test; type: functional; procedure, shortened: as §2
[7] = Behavioural toxicity in po dosed albino Sprague-Dawley rat; conditions: in vivo
Rattus norvegicus [8] = assay: Anticonvulsant activity in po dosed albino Sprague-Dawley rat by maximal electroshock seizure test; type: functional; procedure, shortened: as §2
Rattus norvegicus [9] = assay: Anticonvulsant activity in ip dosed albino Sprague-Dawley rat by maximal electroshock seizure test; type: functional; procedure, shortened: as §2
Mus musculus [10] = assay: Anticonvulsant activity in ip dosed albino Carworth Farms No. 1 mouse by maximal electroshock seizure test; type: functional; conditions: Carworth Farms No. 1, ip; procedure, shortened: as §2
Mus musculus [11] = assay: Anticonvulsant activity in ip dosed albino Carworth Farms No. 1 mouse measured at 0.5 hrs by 6Hz (32 mA) psychomotor seizure test; type: functional; conditions: Carworth Farms No. 1, ip; procedure, shortened: as §3
[12] = Behavioural toxicity in po dosed albino Sprague-Dawley rat measured at 0.5 hrs; type: organism-based; conditions: in vivo; procedure, shortened: as §4
Rattus norvegicus [13] = assay: Anticonvulsant activity in po dosed albino Sprague-Dawley rat measured at 0.5 - 4 hrs by maximal electroshock seizure test; type: functional; procedure, shortened: as §3
Mus musculus [14] = assay: Anticonvulsant activity in ip dosed albino Carworth Farms No. 1 mouse measured at 0.5 hrs by maximal electroshock seizure test; type: functional; conditions: Carworth Farms No. 1, ip; procedure, shortened: as §3
Mus musculus [15] = assay: (§5) Neurotoxicity in ip dosed albino Carworth Farms No. 1 mouse measured at 0.5 hrs by rotarod test; type: toxicity, organism-based; conditions: mouse, in vivo, 0.5 h; procedure, shortened: as §1
Rattus norvegicus [16] = organism: Rattus norvegicus; assay: Inhibition of voltage-gated sodium channel in rat embryonic cortical neurons assessed as half-maximal voltage for steady state activation at 10 uM by whole cell patch-clamp electrophysiology (reference value: -27.1 +/- 1.3 mV)
Procedure, shortened: (§6)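 Rat embryonic day 19 cortical neurons, cultured 7–10 days, were whole-cell voltage-clamped at room temperature with 1–2 MΩ electrodes, with compound at 10 μM and 0.1% DMSO as control. Fast inactivation: 500 ms prepulses, then a test pulse. Activation: conductance G = I/(Vm − Vrev). V1/2 and k came from Boltzmann fits to individual cells, averaged (mean ± SEM), 5–7 cells per condition.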

[17] = Neurotoxicity in ip dosed albino Carworth Farms No. 1 mouse measured at 0.25 hrs by rotarod test; type: toxicity, organism-based; conditions: in vivo
Rattus norvegicus [18] = assay: Anticonvulsant activity in po dosed albino Sprague-Dawley rat measured at 0.25 - 1 hr by maximal electroshock seizure test; type: functional; procedure, shortened: as §3
[19] = Behavioural toxicity in ip dosed albino Sprague-Dawley rat measured at 1 hr; type: organism-based; conditions: in vivo; procedure, shortened: as §4
Rattus norvegicus [20] = assay: Anticonvulsant activity in ip dosed albino Sprague-Dawley rat measured at 0.25 hrs by maximal electroshock seizure test; type: functional; procedure, shortened: as §3
[21] = Protective index, ratio of TD50 for behavioural toxicity in ip dosed albino Sprague-Dawley rat to ED50 for anticonvulsant activity in ip dosed MES albino Sprague-Dawley rat model; type: organism-based; conditions: in vivo, read-out: Ratio TD50/ED50; procedure, shortened: as §4
Rattus norvegicus [22] = organism: Rattus norvegicus; assay: Inhibition of voltage-gated sodium channel in rat embryonic cortical neurons assessed as decrease in fraction of current available at 10 uM measured at -50 mV by whole cell patch-clamp electrophysiology
Procedure, shortened: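 Embryonic cortical neurons were treated with 10 μM compound or 0.1% DMSO, whole-cell voltage clamp at room temperature. Slow inactivation was assessed at −50 mV, with the fraction inactivated taken as 1 minus the normalized INa. Student's t-test; 5–8 cells per condition.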

Rattus norvegicus [23] = organism: Rattus norvegicus; assay: Effect on steady state activation of voltage-gated sodium channel in rat embryonic cortical neurons at 10 uM by whole cell patch-clamp electrophysiology; procedure, shortened: as §6
[24] = as §5; type: toxicity, organism-based; conditions: Carworth Farms No. 1, mouse, in vivo; procedure, shortened: as §1
Rattus norvegicus [25] = organism: Rattus norvegicus; assay: Effect on steady state fast-inactivation of voltage-gated sodium channel in rat embryonic cortical neurons at 10 uM by whole cell patch-clamp electrophysiology; procedure, shortened: as §6
Mus musculus [26] = assay: Anticonvulsant activity in ip dosed albino Carworth Farms No. 1 mouse measured at 0.5 - 2.0 hrs by maximal electroshock seizure test; type: functional; conditions: Carworth Farms No. 1, ip; procedure, shortened: as §3
Rattus norvegicus [27] = assay: Anticonvulsant activity in po dosed albino Sprague-Dawley rat measured at 5 hrs by maximal electroshock seizure test; type: functional; procedure, shortened: as §3
Mus musculus [28] = assay: Anticonvulsant activity in ip dosed albino Carworth Farms No. 1 mouse measured at 1 hr by maximal electroshock seizure test; type: functional; conditions: Carworth Farms No. 1, ip; procedure, shortened: as §3
Mus musculus [29] = assay: Anticonvulsant activity in ip dosed albino Carworth Farms No. 1 mouse measured at 0.25 hrs by 6Hz (32 mA) psychomotor seizure test; type: functional; conditions: Carworth Farms No. 1, ip; procedure, shortened: as §3
Rattus norvegicus [30] = assay: Anticonvulsant activity in ip dosed albino Sprague-Dawley rat measured at 0.5 hrs by maximal electroshock seizure test; type: functional; procedure, shortened: as §2
[31] = Behavioural toxicity in ip dosed albino Sprague-Dawley rat measured at 0.5 hrs; type: organism-based; conditions: in vivo
[32] = Protective index, ratio of TD50 for behavioural toxicity in po dosed albino Sprague-Dawley rat to ED50 for anticonvulsant activity in po dosed MES albino Sprague-Dawley rat model; type: organism-based; conditions: in vivo, read-out: Ratio TD50/ED50
Procedure, shortened: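 Male albino Sprague-Dawley rats were dosed ip or orally. Protective index = TD50/ED50, the ED50 taken from maximal electroshock by the same route.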

Rattus norvegicus [33] = assay: Anticonvulsant activity in po dosed albino Sprague-Dawley rat measured at 1 hr by maximal electroshock seizure test; type: functional; procedure, shortened: as §3
Rattus norvegicus [34] = organism: Rattus norvegicus; assay: Inhibition of voltage-gated sodium channel in rat embryonic cortical neurons assessed as transition of channels to slow-inactivated state at 10 uM measured at -50 mV by whole cell patch-clamp electrophysiology
Procedure, shortened: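 E19 rat cortical neurons cultured 7–10 days were recorded by whole-cell voltage clamp at room temperature, with electrodes of 1–2 MΩ. Compound was at 10 μM versus 0.1% DMSO control. Slow inactivation at −50 mV was calculated as 1 minus normalized peak INa, from 5–8 cells per condition.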

[35] = Behavioural toxicity in ip dosed albino Sprague-Dawley rat measured at 0.25 hrs; type: organism-based; conditions: in vivo; procedure, shortened: as §4
Rattus norvegicus [36] = assay: Anticonvulsant activity in po dosed albino Sprague-Dawley rat measured at 0.5 hrs by maximal electroshock seizure test; type: functional; procedure, shortened: as §3

Question: With COC[C@@H](NC(C)=O)C(=O)NCc1ccc(Oc2cccc(F)c2)cc1 as the molecule, how does the selectivity ratio [1] read?
Answer: 4.2

Question: And the ED50 (Mus musculus [2])?
Answer: 10 mg/kg

Question: And the inhibition (Rattus norvegicus [3])?
Answer: inactive

Question: And the ED50 (Mus musculus [4])?
Answer: 5.5 mg/kg

Question: What about the TD50 [5] of the same molecule?
Answer: > 10 mg/kg

Question: What about the ED50 (Rattus norvegicus [6]) of the same molecule?
Answer: < 10 mg/kg

Question: Which TD50 [7] does the source give for O=C1NC(=O)C(c2ccccc2)(c2ccccc2)N1 [PHENYTOIN] here?
Answer: > 1000 mg/kg

Question: And the ED50 (Rattus norvegicus [8])?
Answer: 28 mg/kg

Question: And the ED50 (Rattus norvegicus [9])?
Answer: 2.4 mg/kg

Question: Which ED50 (Rattus norvegicus [8]) does the source give for C[C@H](NCc1ccc(OCc2cccc(F)c2)cc1)C(N)=O [SAFINAMIDE] here?
Answer: 12 mg/kg

Question: And the ED50 (Mus musculus [10])?
Answer: 4.1 mg/kg

Question: Which ED50 (Mus musculus [11]) does the source give for COC[C@@H](NC(C)=O)C(=O)NCc1ccccc1 [LACOSAMIDE] here?
Answer: 10 mg/kg

Question: What about the TD50 at 0.5 h [12] of the same molecule?
Answer: > 500 mg/kg

Question: With COC[C@@H](NC(C)=O)C(=O)NCc1ccc(Oc2cccc(C(F)(F)F)c2)cc1 as the molecule, how does the ED50 (Mus musculus [11]) read?
Answer: < 100 mg/kg

Question: And the ED50 (Rattus norvegicus [13])?
Answer: < 30 mg/kg

Question: And the inhibition (Rattus norvegicus [3])?
Answer: inactive

Question: And the TD50 [5]?
Answer: > 30 mg/kg

Question: What about the ED50 (Mus musculus [14]) of the same molecule?
Answer: 10 mg/kg

Question: What about the TD50 (Mus musculus [15]) of the same molecule?
Answer: > 100 mg/kg

Question: And the V1/2 (Rattus norvegicus [16])?
Answer: -35.6 mV

Question: Which ED50 (Mus musculus [11]) does the source give for COC[C@@H](NC(C)=O)C(=O)NCc1ccc(Oc2cccc(OC)c2)cc1 here?
Answer: < 100 mg/kg

Question: What about the TD50 at 0.25 h [17] of the same molecule?
Answer: 85 mg/kg

Question: And the selectivity ratio [1]?
Answer: 6.5

Question: And the ED50 (Rattus norvegicus [18])?
Answer: 30 mg/kg

Question: What about the inhibition (Rattus norvegicus [3]) of the same molecule?
Answer: inactive

Question: And the ED50 (Mus musculus [4])?
Answer: 13 mg/kg

Question: What about the TD50 [5] of the same molecule?
Answer: > 30 mg/kg

Question: And the TD50 at 1 h [19]?
Answer: 120 mg/kg

Question: What about the ED50 (Rattus norvegicus [20]) of the same molecule?
Answer: 15 mg/kg

Question: What about the selectivity ratio [21] of the same molecule?
Answer: 8

Question: And the V1/2 (Rattus norvegicus [16])?
Answer: -36.8 mV

Question: For COC[C@@H](NC(C)=O)C(=O)NCc1ccc(Oc2ccccc2)cc1, which ED50 (Mus musculus [11]) is on record?
Answer: < 30 mg/kg

Question: And the inhibition (Rattus norvegicus [22])?
Answer: Active

Question: And the inhibition (Rattus norvegicus [3])?
Answer: inactive

Question: What about the Activity (Rattus norvegicus [23]) of the same molecule?
Answer: inactive

Question: And the TD50 at 0.5 h [24]?
Answer: < 100 mg/kg

Question: What about the Activity (Rattus norvegicus [25]) of the same molecule?
Answer: inactive

Question: What about the ED50 (Mus musculus [26]) of the same molecule?
Answer: < 30 mg/kg

Question: Which ED50 (Rattus norvegicus [27]) does the source give for CCC1(c2ccccc2)C(=O)NC(=O)NC1=O [PHENOBARBITAL] here?
Answer: 9.1 mg/kg

Question: And the ED50 (Mus musculus [28])?
Answer: 22 mg/kg

Question: What does the source list for COC[C@@H](NC(C)=O)C(=O)NCc1ccc(Oc2cccc(Cl)c2)cc1?
Answer: TD50 at 0.25 h [17]: 47 mg/kg; ED50 (Mus musculus [29]): 20 mg/kg; selectivity ratio [1]: 5; inhibition (Rattus norvegicus [3]): inactive; ED50 (Rattus norvegicus [30]): 5.9 mg/kg; TD50 at 0.5 h [31]: 49 mg/kg; selectivity ratio [32]: 18; ED50 (Rattus norvegicus [33]): 12 mg/kg; ED50 (Mus musculus [14]): 9.4 mg/kg; selectivity ratio [21]: 8.3; TD50 at 0.5 h [12]: 210 mg/kg; inhibition (Rattus norvegicus [34]): Active

Question: What does the source list for COC[C@@H](NC(C)=O)C(=O)NCc1ccc(Oc2cccc(C)c2)cc1?
Answer: ED50 (Mus musculus [11]): 100 mg/kg; TD50 at 0.25 h [17]: 65 mg/kg; selectivity ratio [1]: 4.6; inhibition (Rattus norvegicus [3]): inactive; ED50 (Mus musculus [4]): 14 mg/kg; TD50 at 0.25 h [35]: 140 mg/kg; TD50 [5]: > 30 mg/kg; ED50 (Rattus norvegicus [20]): 12 mg/kg; selectivity ratio [21]: 12; ED50 (Rattus norvegicus [36]): < 30 mg/kg

Question: Which ED50 (Mus musculus [4]) does the source give for CCCC(CCC)C(=O)O [VALPROIC ACID] here?
Answer: 270 mg/kg
